Source: ChEMBL document CHEMBL1145440, “SAR and QSAR studies on the N-terminally acylated pentapeptide agonists for GPR54” (J Med Chem, 2007)
pEC50: −log10 of the molar value. Square brackets hold non-standard residues; d marks the D form. Peptide text beside a SMILES is read from it. Trx = NC[C@H]1CC[C@H](C(=O)O)CC1; 4Amb = NCc1ccc(C(=O)O)cc1; 3Abz = Nc1cccc(C(=O)O)c1; 4Abz = Nc1ccc(C(=O)O)cc1; 2Abz = Nc1ccccc1C(=O)O; Ahx = NCCCCCC(=O)O

Experiments:
KiSS-1 receptor [1] = target: T1, KiSS-1 receptor (Homo sapiens, UniProt Q969F8); experiment: Agonist activity at GPR54 expressed in CHO cells assessed as intracellular calcium mobilization; type: functional, cell-based
KiSS-1 receptor [2] = target: T1, KiSS-1 receptor; experiment: Agonist activity at GPR54 expressed in CHO cells assessed as intracellular calcium mobilization at 10 nM relative to KP-10; type: functional, cell-based
Outline: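 FLIPR Fluo3 Ca2+ mobilization in CHO/dhfr cells stably expressing GPR54, read over 40 s. Peptide tested at 10 nM (n = 3). Maximum signal expressed as a percentage of the maximum induced by 1 µM KP-10 (n = 3).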

KiSS-1 receptor [3] = target: T1, KiSS-1 receptor; experiment: Ratio of EC50 of drug for GPR54 to EC50 of KP-10 for GPR54; type: functional
Outline: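 Q calculated as EC50(compound)/EC50(KP-10), with KP-10 run as control on each FLIPR Ca2+ plate (GPR54/CHO cells) to correct for plate-to-plate variation.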

T1 sequence (Q969F8 whole entry): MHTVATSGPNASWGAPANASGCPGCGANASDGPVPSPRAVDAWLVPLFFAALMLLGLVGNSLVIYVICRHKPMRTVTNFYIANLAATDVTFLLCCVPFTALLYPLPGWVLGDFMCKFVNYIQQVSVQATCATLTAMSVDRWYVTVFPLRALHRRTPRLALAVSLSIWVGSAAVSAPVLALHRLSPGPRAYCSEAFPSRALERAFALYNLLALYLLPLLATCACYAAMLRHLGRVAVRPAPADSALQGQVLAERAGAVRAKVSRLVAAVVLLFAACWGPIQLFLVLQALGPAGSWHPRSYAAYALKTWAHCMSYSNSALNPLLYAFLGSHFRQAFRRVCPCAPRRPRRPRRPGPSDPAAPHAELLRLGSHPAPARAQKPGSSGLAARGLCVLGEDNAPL

| Compound | pEC50 (KiSS-1 receptor [1]) | Activity (KiSS-1 receptor [2]) [%] | Ratio EC50 (KiSS-1 receptor [3]) |
| --- | --- | --- | --- |
| CC(C)C[C@H](NC(=O)CNC(=O)[C@H](Cc1ccccc1)NC(=O)c1ccc(CNCc2ccccn2)cc1)C(=O)N[C@@H](CCCNC(=N)N)C(=O)N[C@@H](Cc1c[nH]c2ccccc12)C(N)=O | 8.57 | 89.3 | 4.5 |
| CC(C)C[C@H](NC(=O)CNC(=O)[C@H](Cc1ccccc1)NC(=O)c1ccccc1OC(=O)c1ccccc1O)C(=O)N[C@@H](CCCNC(=N)N)C(=O)N[C@@H](Cc1c[nH]c2ccccc12)C(N)=O | 8.52 | 92.1 | 4 |
| CC(C)C[C@H](NC(=O)CNC(=O)[C@H](Cc1ccccc1)NC(=O)c1ccc(CN(Cc2ccccc2)Cc2ccccc2)cc1)C(=O)N[C@@H](CCCNC(=N)N)C(=O)N[C@@H](Cc1c[nH]c2ccccc12)C(N)=O | – | 9.3 | – |
| CC(C)C[C@H](NC(=O)CNC(=O)[C@H](Cc1ccccc1)NC(=O)c1ccccc1O)C(=O)N[C@@H](CCCN=C(N)N)C(=O)N[C@@H](Cc1c[nH]c2ccccc12)C(N)=O | 8.30 | – | – |
| CC(C)C[C@H](NC(=O)CNC(=O)[C@H](Cc1ccccc1)NC(=O)c1c(F)c(F)c(F)c(F)c1F)C(=O)N[C@@H](CCCNC(=N)N)C(=O)N[C@@H](Cc1c[nH]c2ccccc12)C(N)=O | < 7.00 | 0.6 | – |
| CC(C)C[C@H](NC(=O)CNC(=O)[C@H](Cc1ccccc1)NC(=O)c1ccc(CN(Cc2ccccn2)Cc2ccccn2)cc1)C(=O)N[C@@H](CCCNC(=N)N)C(=O)N[C@@H](Cc1c[nH]c2ccccc12)C(N)=O | – | 88.9 | – |
| CC(C)C[C@H](NC(=O)CNC(=O)[C@H](Cc1ccccc1)NC(=O)c1ccc([N+](=O)[O-])cc1)C(=O)N[C@@H](CCCNC(=N)N)C(=O)N[C@@H](Cc1c[nH]c2ccccc12)C(N)=O | 9.00 | 94.3 | 1.5 |
| CC(C)C[C@H](NC(=O)CNC(=O)[C@H](Cc1ccccc1)NC(=O)c1ccc(NC(=N)N)cc1)C(=O)N[C@@H](CCCNC(=N)N)C(=O)N[C@@H](Cc1c[nH]c2ccccc12)C(N)=O | 8.77 | 91.2 | 2.9 |
| CC(C)C[C@H](NC(=O)CNC(=O)[C@H](Cc1ccccc1)NC(=O)c1ccc(CNCc2ccccc2)cc1)C(=O)N[C@@H](CCCNC(=N)N)C(=O)N[C@@H](Cc1c[nH]c2ccccc12)C(N)=O | 8.48 | 86.5 | 5.6 |
| CC(C)C[C@H](NC(=O)CNC(=O)[C@H](Cc1ccccc1)NC(=O)c1ccccn1)C(=O)N[C@@H](CCCN=C(N)N)C(=O)N[C@@H](Cc1c[nH]c2ccccc12)C(N)=O | 9.10 | – | – |
| COc1ccc(C(=O)N[C@@H](Cc2ccccc2)C(=O)NCC(=O)N[C@@H](CC(C)C)C(=O)N[C@@H](CCCNC(=N)N)C(=O)N[C@@H](Cc2c[nH]c3ccccc23)C(N)=O)cc1 | 8.92 | 104 | 1.6 |
| CC(C)C[C@H](NC(=O)CNC(=O)[C@H](Cc1ccccc1)NC(=O)c1cc(O)c(O)c(O)c1)C(=O)N[C@@H](CCCN=C(N)N)C(=O)N[C@@H](Cc1c[nH]c2ccccc12)C(N)=O | < 7.00 | – | – |
| CC(C)C[C@H](NC(=O)CNC(=O)[C@H](Cc1ccccc1)NC(=O)c1ccc(CO)cc1)C(=O)N[C@@H](CCCN=C(N)N)C(=O)N[C@@H](Cc1c[nH]c2ccccc12)C(N)=O | 8.52 | – | – |
| CC(C)C[C@H](NC(=O)CNC(=O)[C@H](Cc1ccccc1)NC(=O)c1ccc(CN)cc1)C(=O)N[C@@H](CCCNC(=N)N)C(=O)N[C@@H](Cc1c[nH]c2ccccc12)C(N)=O (H-[4Amb]FGLRW-NH2) | 8.51 | 96.5 | 3.4 |
| CC(C)C[C@H](NC(=O)CNC(=O)[C@H](Cc1ccccc1)NC(=O)c1ccc(CNC(=N)N)cc1)C(=O)N[C@@H](CCCNC(=N)N)C(=O)N[C@@H](Cc1c[nH]c2ccccc12)C(N)=O | – | 93.7 | – |
| CC(C)C[C@H](NC(=O)CNC(=O)[C@H](Cc1ccccc1)NC(=O)c1ccc[nH]1)C(=O)N[C@@H](CCCN=C(N)N)C(=O)N[C@@H](Cc1c[nH]c2ccccc12)C(N)=O | 8.70 | – | – |
| CC(=O)NCc1ccc(C(=O)N[C@@H](Cc2ccccc2)C(=O)NCC(=O)N[C@@H](CC(C)C)C(=O)N[C@@H](CCCNC(=N)N)C(=O)N[C@@H](Cc2c[nH]c3ccccc23)C(N)=O)cc1 (Ac-[4Amb]FGLRW-NH2) | – | 101 | – |

The next lines start with the values.

| pEC50 (KiSS-1 receptor [1]) | Activity (KiSS-1 receptor [2]) [%] | Ratio EC50 (KiSS-1 receptor [3]) | Compound |
| --- | --- | --- | --- |
| 8.92 | 99.7 | 1.6 | CC(C)C[C@H](NC(=O)CNC(=O)[C@H](Cc1ccccc1)NC(=O)c1cccc(O)c1)C(=O)N[C@@H](CCCNC(=N)N)C(=O)N[C@@H](Cc1c[nH]c2ccccc12)C(N)=O |
| 8.51 | 94 | 2.8 | CC(C)C[C@H](NC(=O)CNC(=O)[C@H](Cc1ccccc1)NC(=O)c1ccccc1N)C(=O)N[C@@H](CCCNC(=N)N)C(=O)N[C@@H](Cc1c[nH]c2ccccc12)C(N)=O (H-[2Abz]FGLRW-NH2) |
| – | 1 | – | CC(C)C[C@H](NC(=O)CNC(=O)[C@H](Cc1ccccc1)NC(=O)c1cc(O)c(O)c(O)c1)C(=O)N[C@@H](CCCNC(=N)N)C(=O)N[C@@H](Cc1c[nH]c2ccccc12)C(N)=O |
| – | 94.6 | – | CC(C)C[C@H](NC(=O)CNC(=O)[C@H](Cc1ccccc1)NC(=O)c1ccc(O)cc1)C(=O)N[C@@H](CCCNC(=N)N)C(=O)N[C@@H](Cc1c[nH]c2ccccc12)C(N)=O |
| 8.33 | 88.5 | 4.2 | CC(C)C[C@H](NC(=O)CNC(=O)[C@H](Cc1ccccc1)NC(=O)c1cccc(N)c1)C(=O)N[C@@H](CCCNC(=N)N)C(=O)N[C@@H](Cc1c[nH]c2ccccc12)C(N)=O (H-[3Abz]FGLRW-NH2) |
| – | 91.8 | – | CC(C)C[C@H](NC(=O)CNC(=O)[C@H](Cc1ccccc1)NC(=O)c1ccc(Cl)cc1)C(=O)N[C@@H](CCCNC(=N)N)C(=O)N[C@@H](Cc1c[nH]c2ccccc12)C(N)=O |
| – | 95.4 | 4.7 | CC(C)C[C@H](NC(=O)CNC(=O)[C@H](Cc1ccccc1)NC(=O)c1ccc(CO)cc1)C(=O)N[C@@H](CCCNC(=N)N)C(=O)N[C@@H](Cc1c[nH]c2ccccc12)C(N)=O |
| – | 90.1 | 6.6 | CC(C)C[C@H](NC(=O)CNC(=O)[C@H](Cc1ccccc1)NC(=O)c1ccccc1O)C(=O)N[C@@H](CCCNC(=N)N)C(=O)N[C@@H](Cc1c[nH]c2ccccc12)C(N)=O |
| – | 1.6 | – | CC(C)C[C@H](NC(=O)CNC(=O)[C@H](Cc1ccccc1)NC(=O)CCCCCN)C(=O)N[C@@H](CCCNC(=N)N)C(=O)N[C@@H](Cc1c[nH]c2ccccc12)C(N)=O (H-[Ahx]FGLRW-NH2) |
| – | 9.9 | – | CC(C)C[C@H](NC(=O)CNC(=O)[C@H](Cc1ccccc1)NC(=O)[C@H]1CC[C@H](CN)CC1)C(=O)N[C@@H](CCCNC(=N)N)C(=O)N[C@@H](Cc1c[nH]c2ccccc12)C(N)=O (H-[Trx]FGLRW-NH2) |
| – | 95.8 | 1.7 | CC(C)C[C@H](NC(=O)CNC(=O)[C@H](Cc1ccccc1)NC(=O)c1ccc[nH]1)C(=O)N[C@@H](CCCNC(=N)N)C(=O)N[C@@H](Cc1c[nH]c2ccccc12)C(N)=O |
| – | 90.4 | – | CC(C)C[C@H](NC(=O)CNC(=O)[C@H](Cc1ccccc1)NC(=O)c1ccc(N)cc1)C(=O)N[C@@H](CCCNC(=N)N)C(=O)N[C@@H](Cc1c[nH]c2ccccc12)C(N)=O (H-[4Abz]FGLRW-NH2) |
| – | 95.6 | – | CC(C)C[C@H](NC(=O)CNC(=O)[C@H](Cc1ccccc1)NC(=O)c1ccc(F)cc1)C(=O)N[C@@H](CCCNC(=N)N)C(=O)N[C@@H](Cc1c[nH]c2ccccc12)C(N)=O |
| 8.52 | 93.5 | 4.1 | CC(C)C[C@H](NC(=O)CNC(=O)[C@H](Cc1ccccc1)NC(=O)c1cccnc1)C(=O)N[C@@H](CCCNC(=N)N)C(=O)N[C@@H](Cc1c[nH]c2ccccc12)C(N)=O |
| – | 88.4 | – | CC(C)C[C@H](NC(=O)CNC(=O)[C@H](Cc1ccccc1)NC(=O)c1c[nH]cn1)C(=O)N[C@@H](CCCNC(=N)N)C(=O)N[C@@H](Cc1c[nH]c2ccccc12)C(N)=O |
| 8.77 | 102 | 2.4 | CC(C)C[C@H](NC(=O)CNC(=O)[C@H](Cc1ccccc1)NC(=O)c1ccncc1)C(=O)N[C@@H](CCCNC(=N)N)C(=O)N[C@@H](Cc1c[nH]c2ccccc12)C(N)=O |
